This is an account of results in ChEMBL document CHEMBL1123347, “Topical nonsteroidal antipsoriatic agents. 1. 1,2,3,4-Tetraoxygenated naphthalene derivatives” (J Med Chem, 1986).

Data set [1] has as its system Mus musculus. The data set can be described thus: Compound was tested for inhibition of arachidonic acid induced mouse ear edema at 2 mg of dose. The format is functional. Summed up: (§1)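 Mouse ear edema induced by arachidonic acid (dissolved in acetone at 100 mg/mL). Test agent is applied topically in acetone, 2 mg/0.02 mL per total dose, 60 min before arachidonic acid. Ear edema is read 1 h later as the weight gain of an 8-mm-diameter ear plug. It is compared with acetone-only and arachidonic acid-only controls run in the same experiment. n = 8 per group; percent inhibition is reported as mean.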

Data set [2] is described as follows: Statistical significance, p values as compared to positive control by students t-test; NS=Not significant. The format is ADME. The essentials: (§2)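 Same arachidonic acid ear-edema model: 2 mg total topical dose in acetone, given 60 min before arachidonic acid, with 8 animals per group. Edema is measured by ear plug weight 1 h after arachidonic acid. p values come from Student's t-test against the concurrent arachidonic acid positive control. Thresholds are given as + (≤0.05) and so on.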

Data set [3] is described as follows: Partition coefficient (logP). To be noted: octanol/water. It counts as physicochemical. The essentials:
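Lipophilicity (log P) measured by 1-octanol-coated reversed-phase HPLC. The mobile phase is pH 7.4 PBS saturated with 1-octanol, run on RP-18 or C-18 packing. A second system is linked to the first through overlapping series. For the most lipophilic analogues that could not be detected, log P is calculated from Free-Wilson-derived substituent constants assuming additivity.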

Data set [4] relates to Mus musculus. As to the kind of experiment: Compound was tested for inhibition of arachidonic acid induced mouse ear edema at 2 mg of dose; I=Insoluble. The format is functional, organism-based. The essentials:
as §1

A short description of data set [5]: Statistical significance, p values as compared to positive control by students t-test. The format is ADME. The essentials: as §2
Data set [6] in a line: Statistical significance, p values as compared to positive control by students t-test; I=Insoluble. It counts as ADME. The essentials:
as §2

With `COc1c(OC)c(OC(=O)C(C)(C)C)c2c(C)cccc2c1OC(=O)C(C)(C)C`, the Inhibition in data set [1] was determined as 10%. Besides, the Significance entry in data set [2] is on record as “Not Active”. In data set [3], this compound showed a logP of 6.1.
On the same counts, the results for `COc1c(OC)c(OC(=O)C(C)(C)C)c2cc(C)c(C)cc2c1OC(=O)C(C)(C)C` are 6%, “Not Active” and 6.5.
For `COc1ccc2c(OC(=O)C(C)(C)C)c(OC)c(OC)c(OC(=O)C(C)(C)C)c2c1`, the Inhibition in data set [1] is given as 3%. In data set [2], the Significance result is given as “Not Active”. In addition, in data set [3], the lipophilicity (logP) is 5.4.
As for `CC(C)(C)C(=O)Oc1c(Oc2ccccc2)c(Oc2ccccc2)c(OC(=O)C(C)(C)C)c2cc(Cl)ccc12`, the inhibition result in data set [4] is recorded as “Insoluble”. Further, the logP in data set [3] was 8.7.
Regarding `CCC(=O)Oc1c(OC(C)C)c(OC(C)C)c(OC(=O)CC)c2cc(Cl)ccc12`, the Inhibition in data set [1] is 16%. The Significance result in data set [2] was “Not Active”. In data set [3], this compound yielded a logP of 5.8.
Consider `COc1c(OC)c(OC(=O)C(C)C)c2c(C)cccc2c1OC(=O)C(C)C`, for which the Inhibition in data set [1] stood at 12%. For the same compound, in data set [2], the Significance entry is recorded as “Not Active”. Further, in data set [3], the lipophilicity (logP) was found to be 5.
For the compound `CCC(=O)Oc1c(Oc2ccccc2)c(Oc2ccccc2)c(OC(=O)CC)c2cc(Cl)ccc12`, the Inhibition in data set [1] is reported as -15%. Moreover, in data set [2], the Significance entry is recorded as “Not Active”. This compound also showed a logP in data set [3] of 6.6.
In the case of `COc1c(OC)c(OC(C)=O)c2cc(Cl)ccc2c1OC(C)=O` [LONAPALENE], the Significance entry in data set [5] was “<= 0.001”. Moreover, the Inhibition in data set [1] turned out to be 54%. The lipophilicity (logP) in data set [3] came to 3.26.
`O=C(Oc1c(Oc2ccccc2)c(Oc2ccccc2)c(OC(=O)c2ccccc2)c2ccccc12)c1ccccc1`: the inhibition result in data set [4] is listed as “Insoluble”. Besides, the Significance result in data set [6] is “Insoluble”. This compound also came in with a log partition coefficient (logP) in data set [3] of 7.9.
As to `COc1c(OC)c(OC(=O)C(C)(C)C)c2c(Cl)cccc2c1OC(=O)C(C)(C)C`, in data set [1], the Inhibition is listed as 6%. Also, in data set [2], the Significance result is “Not Active”. Besides, in data set [3], the lipophilicity (logP) is 6.1.
With `COc1c(OC)c(OC(C)=O)c2cc(C#N)ccc2c1OC(C)=O`, the Inhibition in data set [1] is 7%. In addition, the Significance result in data set [2] is recorded as “Not Active”. In data set [3], this compound returned a logP of 2.28.
On to `COc1c(OC)c(OC(=O)C(C)(C)C)c2cc(Cl)ccc2c1OC(=O)C(C)(C)C`, for which, in data set [1], the Inhibition was found to be 11%. Further, the Significance entry in data set [2] is “Not Active”. The compound further had a logP in data set [3] of 6.6.
Take `CCCC(=O)Oc1c(Oc2ccccc2)c(Oc2ccccc2)c(OC(=O)CCC)c2cc(Cl)ccc12`: in data set [1], the Inhibition is reported as -5%. The Significance result in data set [2] is on record as “Not Active”. This compound also showed a log partition coefficient (logP) in data set [3] of 7.7.
As to `CC(=O)Oc1c(Oc2ccccc2)c(Oc2ccccc2)c(OC(C)=O)c2cc(Cl)ccc12`, the Inhibition in data set [1] is 5%. Further, the Significance result in data set [2] is “Not Active”. Moreover, the logP in data set [3] came to 5.6.
Regarding `CC(C)C(=O)Oc1c(Oc2ccccc2)c(Oc2ccccc2)c(OC(=O)C(C)C)c2cc(Cl)ccc12`, in data set [1], the Inhibition was 0%. Further, the Significance entry in data set [2] is reported as “Not Active”. In data set [3], the logP is 7.7.
Consider `CCC(=O)Oc1c(Oc2ccccc2)c(Oc2ccccc2)c(OC(=O)CC)c2ccccc12`, for which, in data set [4], the inhibition entry is “Insoluble”. Also, the Significance result in data set [6] was “Insoluble”. This compound had a logP in data set [3] of 5.8.
For the compound `CCCOc1c(OCCC)c(OC(=O)CCC)c2cc(Cl)ccc2c1OC(=O)CCC`, the Inhibition in data set [1] amounted to 2%. Also, in data set [2], the Significance entry was “Not Active”. This compound also yielded a logP in data set [3] of 7.6.
Consider `COc1c(OC)c(OC(=O)C(C)(C)C)c2ccccc2c1OC(=O)C(C)(C)C`, for which the Inhibition in data set [1] was 0%. Further, in data set [2], the Significance result is recorded as “Not Active”. Also, in data set [3], the log partition coefficient (logP) worked out at 5.69.
As for `CC(C)(C)C(=O)Oc1c(Oc2ccccc2)c(Oc2ccccc2)c(OC(=O)C(C)(C)C)c2ccccc12`, in data set [4], the inhibition result was “Insoluble”. Also, the Significance entry in data set [6] is reported as “Insoluble”. The logP in data set [3] is 7.8.
For `CC(=O)Oc1c(Oc2ccccc2)c(Oc2ccccc2)c(OC(C)=O)c2ccccc12`, the inhibition result in data set [4] is on record as “Insoluble”. Also, the Significance entry in data set [6] is listed as “Insoluble”. Further, the lipophilicity (logP) in data set [3] came out at 4.8.
With `O=C(Oc1c(Oc2ccccc2)c(Oc2ccccc2)c(OC(=O)c2ccccc2)c2cc(Cl)ccc12)c1ccccc1`, the Inhibition in data set [1] was -1%. Also, the Significance entry in data set [2] was “Not Active”. Besides, the log partition coefficient (logP) in data set [3] amounted to 8.7.
On the same counts, the results for `COc1c(OC)c(OC(C)=O)c2c(NC(C)=O)cccc2c1OC(C)=O` are 6%, “Not Active” and 2.
For the compound `COc1c(OC)c(OC(C)=O)c2c(Cl)cccc2c1OC(C)=O`, the Inhibition in data set [1] was found to be 11%. Moreover, the Significance entry in data set [2] is on record as “Not Active”. Moreover, the logP in data set [3] was found to be 3.16.
Take `CCCC(=O)Oc1c(OC)c(OC)c(OC(=O)CCC)c2cc(C)c(C)cc12`: the Inhibition in data set [1] came out at 14%. For the same compound, the Significance entry in data set [2] is “Not Active”. The compound further showed a logP in data set [3] of 5.4.

A word on the Inhibition: it is the relative decrease from the control value, in per cent. For orientation: logP means the decadic logarithm of the partition coefficient of the neutral form, usually between octanol and water.
